Screening results as filed in PubChem.
FLuc stim CS: firefly luciferase counter-screen for stimulation assays; P08659; 200,000 tested, under 10 active; activation factor at 10 µM; ATPlite luciferase biochemical, luminescence, 10 min; 0 = ATP-free wells, 1 = DMSO control;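 active = luciferase activation factor, scaled between plate controls, of at least 2 with compound at 10 µM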
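System: luciferase plus luciferin reagent, cell-free; medium: PBS as buffer for the ATP substrate; dosing: test compounds dosed from 2 mM stocks in 100% DMSO; timing: 10 min post-reagent at room temperature; measured by: luminescence measurement of luciferase light output; evaluation: luciferase activation, seen as luminescence increase over controls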
ABCG2 inh: inhibitors of human ABCG2 transporter, ABCB1 counter-screen; Q9UNQ0; IgMXP3 cells, JC-1 efflux, flow cytometry; inhibition, % at 6.6 µM; 0.1% of 190,000 active;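 active = inhibition above 80%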;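 note: 0% = DMSO and 100% = nicardipine control wells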
Target sequence (Q9UNQ0 whole entry, looked up): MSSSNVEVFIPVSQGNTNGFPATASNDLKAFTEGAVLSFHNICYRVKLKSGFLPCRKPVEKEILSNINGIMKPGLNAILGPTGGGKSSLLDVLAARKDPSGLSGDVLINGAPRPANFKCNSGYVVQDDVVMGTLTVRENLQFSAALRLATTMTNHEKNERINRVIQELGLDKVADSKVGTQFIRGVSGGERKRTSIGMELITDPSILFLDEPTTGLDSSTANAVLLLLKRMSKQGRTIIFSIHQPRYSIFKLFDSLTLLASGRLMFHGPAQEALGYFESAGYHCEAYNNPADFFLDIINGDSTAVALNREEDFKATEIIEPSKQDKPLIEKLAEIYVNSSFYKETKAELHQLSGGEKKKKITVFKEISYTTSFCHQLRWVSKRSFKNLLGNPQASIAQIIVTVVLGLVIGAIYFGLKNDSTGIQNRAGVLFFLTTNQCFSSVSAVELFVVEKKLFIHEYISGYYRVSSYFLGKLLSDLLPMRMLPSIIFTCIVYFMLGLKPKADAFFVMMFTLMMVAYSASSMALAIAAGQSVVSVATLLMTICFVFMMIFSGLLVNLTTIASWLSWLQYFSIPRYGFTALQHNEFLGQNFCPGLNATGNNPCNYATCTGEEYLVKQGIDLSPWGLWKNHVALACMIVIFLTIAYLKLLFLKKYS
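Measure – % inhibition of efflux relative to nicardipine and DMSO · Test system – ABCG2 IgMXP3 and barcoded ABCB1 CCRF-Adr cell mix · Control set – nicardipine as high control, DMSO as low control · Compound – one concentration, 6.6 µM final · Signal – flow cytometry of retained JC-1 fluorescence · Timing – 10 min exposure at 25 °C with rotation, no wash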
Diaph act CS: activates diaphorase or chemically reduces, flagging diaphorase assay artifacts | Diaphorase/resazurin coupled assay, resorufin fluorescence, 16 min; hits give high values; 1 = vehicle wells, 0 = NADH-free wells | activation factor at 20 µM | 0.005% of 190,000 active | AID 1229;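 active = diaphorase activity raised at least twofold by the compound at 20 µM; inactive = activation factor below 2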
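Material: Clostridium kluyveri diaphorase, purified enzyme; Quantity: enzyme 0.07 U/mL final; Medium: HEPES pH 7.4 buffer with MgCl2 and Tween 20; Dosing: single compound dose of 20 µM, 1% DMSO final; Schedule: 16 min reaction at room temperature; Measured by: red resorufin fluorescence at 544/590 nm excitation/emission.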
ABCB6 inh MLPCN: blocks the human ABCB6 transporter; Q9NP58; K562-ABCB6 porphyrin accumulation, flow cytometry, 1 h; hits give low values; fluorescence ratio to DMSO, % at 10 µM; 0.19% of 360,000 active;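 active = fluorescence ratio to DMSO below 75%, the collection mean minus 3 SD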;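 note: signal is porphyrin accumulated inside mitochondria; 100% equals median channel fluorescence of DMSO control wells; lower ratio means ABCB6 inhibition with less porphyrin fluorescence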
FLuc inhib CS: Photinus pyralis luciferase inhibition counter-screen; AID 1006; P08659; inhibition, % at 10 µM; ATPLite firefly luciferase biochemical luminescence, 10 min; 1.5% of 200,000 active;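 active = inhibition above about 50% when tested at 10 µM, limit read from the data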
ABCB1 block: blocks JC-1 efflux by human ABCB1 transporter; CCRF-Adr cells, flow cytometry; inhibition, % at 6.6 µM; 0.067% of 190,000 active; in the data active = inhibition above about 40%;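 note: 0% = vehicle and 100% = reference inhibitor; higher value means more JC-1 retained so stronger ABCB1 efflux block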
ABCB1 single pt: inhibits human ABCB1 efflux, confirmed at single point; shares compounds with ABCG2 inh; CCRF-Adr cells, JC-1 efflux, flow cytometry; inhibition, % at 6.6 µM; 7% of 270 active;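 active = inhibition of pump activity above 50%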;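 note: 0% = DMSO and 100% = nicardipine full pump inhibition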
ABCG2 single pt: inhibits human ABCG2 efflux, confirmed at single point | shares compounds with ABCG2 inh | IgMXP3 cells, JC-1 efflux, flow cytometry | inhibition, % at 6.6 µM | 6% of 270 active;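 active = inhibition above 50%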;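 note: 0% = DMSO wells and 100% = nicardipine pump inhibitor wells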
IgMXP3 autofluor: IgMXP3 autofluorescence flag for ABCG2 confirmation; shares compounds with ABCG2 inh; IgMXP3 cells, compound autofluorescence 488/530 nm, flow; hits give high values; fluorescence at 6.6 µM; 30% of 270 active; AID 1480;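 active = fluorescence in ABCG2-expressing cells above the plate's control-well mean plus 3 SD, cut at about 15 in these data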;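 note: median cell fluorescence with compound minus that of DMSO-treated control cells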
CCRF-Adr fluor: CCRF-Adr autofluorescence flag for ABCB1 confirmation. fluorescence at 6.6 µM. shares compounds with ABCG2 inh. CCRF-Adr cells, compound autofluorescence 488/530 nm, flow cytometry; hits give high values. 30% of 270 active;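 active = fluorescence beyond the plate control mean plus 3 SD, with a fluorescence-to-maximum score over 2, cut at about 25 in these data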
Starred values were filed as active, the others as inactive; x = no result given; + = active, no number. Only a selection was taken, and hits are over-represented in it overall.

SMILES	FLuc stim CS	ABCG2 inh	Diaph act CS	ABCB6 inh MLPCN	FLuc inhib CS	ABCB1 block	ABCB1 single pt	ABCG2 single pt	IgMXP3 autofluor	CCRF-Adr fluor
COc1cc(OC)cc(C(=O)NC2=NCCS2)c1	0.6	1	0.9	93	40	0	x	x	x	x
Cc1cc(C)c(C#N)c(SCc2c(F)cccc2[N+](=O)[O-])n1	1	92*	0.8	99	-1	5	3	52*	-2	-4.5
Cc1ccc(N=Cc2c(O)n(-c3nccs3)c(=O)c3ccccc23)cc1	1	73	0.9	98	-3	41*	5	37	-0.29	8.8
CCOC(=O)c1cn2nc(-c3ccc(OC)cc3)cc2nc1C1CCN(C(=O)OC(C)(C)C)CC1	1	27	0.7	86	-2	51*	45	15	0.41	-1.2
CC(C)n1c(O)c(N=NC(=O)Cn2ccc(C(F)(F)F)n2)c2ccccc21	1	89*	0.8	99	-2	1	16	17	2.9	28*
COc1cc(CNCCSc2nnnn2C)cc(Br)c1OCc1ccc(F)cc1	1	10	0.9	101	-1	2	x	x	x	x
COc1cc(C(=O)Nc2ccc(S(=O)(=O)NC(C)C)cc2)cc(OC)c1OC	1.1	82*	0.8	86	-6	2	13	27	5.8	6.6
CC(=O)Nc1ccc(NC(=O)c2c(-c3ccccc3Cl)noc2C)c(C)c1	x	x	x	95	x	x	x	x	x	x
CSc1nc(N2CCCC2)c2c(c1C#N)CC(C)(C)OC2	1	63	0.8	101	-2	7	16	32	0.96	0.11
CCOC(=O)C1CCN(C(=O)COC(=O)CSc2ccc(C(N)=O)cc2[N+](=O)[O-])CC1	x	x	x	104	x	x	x	x	x	x
COc1ccc(CCC(=O)NCC2CCCCC2)cc1OC	x	x	x	105	x	x	x	x	x	x
O=C(Cc1c(F)cccc1Cl)NNC(=S)Nc1ccc(S(=O)(=O)Nc2ncccn2)cc1	x	x	x	96	x	x	x	x	x	x
Cc1cccc(NC(=O)CNC(=O)Cn2cc(C(F)(F)F)cc(Cl)c2=O)c1C	x	x	x	100	x	x	x	x	x	x
O=C1S/C(=C/c2ccc(N3CCOCC3)o2)C(=O)N1Cc1c(F)cccc1Cl	1	136*	0.8	275	0	5	-12	3	248*	49*
CC(Cc1cccs1)NC(=S)Nc1ccc(Cl)c(Cl)c1 (centres undefined)	1	61	0.8	97	-3	1	-4	7	3.2	10
CC(C)CCOc1cccc(OCC(=O)O)c1	1	108*	1.1	100	1	30	1	3	8.3	-0.84
COc1cccc(NC(=O)Nc2ccc(CC(=O)O)cc2)c1	0.7	0	1	100	26	1	x	x	x	x
Cc1cc(C)c(C#N)c(SCc2ccccc2[N+](=O)[O-])n1	1	101*	0.9	100	-4	7	6	48	-1.1	-2
O=C(CCCCCn1c(=S)[nH]c2ccc(Br)cc2c1=O)NCC1CCCO1 (centres undefined)	1.1	81*	0.8	96	-6	3	8	34	15*	72*
COc1cc(C(=O)N/N=C/c2ccc(OC)c(CN3CCN(c4ccc(F)cc4)CC3)c2)ccc1O	0.9	16	0.9	97	5	45*	64*	37	-2	-3.1
